Data taken from ChEMBL document CHEMBL3352165 (Eur J Med Chem, 2014).

Experiments:
[1] = AUC (0 to 24 hrs) in Beagle dog at 240 mg/kg, po administered as single dose measured after 0.25 to 24 hrs post dose by LC/MS/MS method; type: ADME, organism-based, Canis lupus familiaris; design: time < 24 hr, dose 240 mg/kg, route oral; settings: plasma
Summary of the method: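 Single oral gavage of 240 mg/kg to beagle dogs (n = 6). Blood sampled at 0.25–24 h, kept on ice, centrifuged within 1 h (1000 × g, 4 °C, 15 min), plasma stored at −20 °C. Drug quantified by validated LC/MS/MS. AUC0–24 from non-compartmental analysis; Cmax and MRT taken directly from concentration–time data.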

[2] = biological target: Epidermal growth factor receptor (Homo sapiens, UniProt P00533); settings: A-431, 0.001 to 1 uM
BT-474 [3] = assay: Induction of cell cycle arrest in human BT474 cells assessed as accumulation at G1 phase at 0.01 uM incubated for 12 hrs by propidium iodide staining based flow cytometry (reference value: 67%); type: functional
[4] = Elimination half life in Beagle dog at 240 mg/kg, po dosed for 14 days by LC/MS/MS method; type: ADME, organism-based, Canis lupus familiaris; design: dose 240 mg/kg, route oral; settings: in vivo, read-out: beta t1/2 (converted)
Summary of the method: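 Beagle dogs (n = 6) dosed by oral gavage at 240 mg/kg daily for 14 consecutive days. Blood taken predose and at 0.25–24 h on days 1 and 14, plasma stored at −20 °C, analysed by validated LC/MS/MS. Half-life and AUC by model-independent methods; Cmax and MRT read from concentration–time data.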

BT-474 [5] = assay: Induction of cell cycle arrest in human BT474 cells assessed as accumulation at S phase at 0.1 uM incubated for 12 hrs by propidium iodide staining based flow cytometry (reference value: 19%); type: functional
BT-474 [6] = assay: Induction of cell cycle arrest in human BT474 cells assessed as accumulation at G2/M phase at 0.1 uM incubated for 12 hrs by propidium iodide staining based flow cytometry (reference value: 14%); type: functional
BT-474 [7] = assay: Induction of cell cycle arrest in human BT474 cells assessed as accumulation at G2/M phase at 10 uM incubated for 12 hrs by propidium iodide staining based flow cytometry (reference value: 14%); type: functional

Sequence of Epidermal growth factor receptor (P00533 whole entry): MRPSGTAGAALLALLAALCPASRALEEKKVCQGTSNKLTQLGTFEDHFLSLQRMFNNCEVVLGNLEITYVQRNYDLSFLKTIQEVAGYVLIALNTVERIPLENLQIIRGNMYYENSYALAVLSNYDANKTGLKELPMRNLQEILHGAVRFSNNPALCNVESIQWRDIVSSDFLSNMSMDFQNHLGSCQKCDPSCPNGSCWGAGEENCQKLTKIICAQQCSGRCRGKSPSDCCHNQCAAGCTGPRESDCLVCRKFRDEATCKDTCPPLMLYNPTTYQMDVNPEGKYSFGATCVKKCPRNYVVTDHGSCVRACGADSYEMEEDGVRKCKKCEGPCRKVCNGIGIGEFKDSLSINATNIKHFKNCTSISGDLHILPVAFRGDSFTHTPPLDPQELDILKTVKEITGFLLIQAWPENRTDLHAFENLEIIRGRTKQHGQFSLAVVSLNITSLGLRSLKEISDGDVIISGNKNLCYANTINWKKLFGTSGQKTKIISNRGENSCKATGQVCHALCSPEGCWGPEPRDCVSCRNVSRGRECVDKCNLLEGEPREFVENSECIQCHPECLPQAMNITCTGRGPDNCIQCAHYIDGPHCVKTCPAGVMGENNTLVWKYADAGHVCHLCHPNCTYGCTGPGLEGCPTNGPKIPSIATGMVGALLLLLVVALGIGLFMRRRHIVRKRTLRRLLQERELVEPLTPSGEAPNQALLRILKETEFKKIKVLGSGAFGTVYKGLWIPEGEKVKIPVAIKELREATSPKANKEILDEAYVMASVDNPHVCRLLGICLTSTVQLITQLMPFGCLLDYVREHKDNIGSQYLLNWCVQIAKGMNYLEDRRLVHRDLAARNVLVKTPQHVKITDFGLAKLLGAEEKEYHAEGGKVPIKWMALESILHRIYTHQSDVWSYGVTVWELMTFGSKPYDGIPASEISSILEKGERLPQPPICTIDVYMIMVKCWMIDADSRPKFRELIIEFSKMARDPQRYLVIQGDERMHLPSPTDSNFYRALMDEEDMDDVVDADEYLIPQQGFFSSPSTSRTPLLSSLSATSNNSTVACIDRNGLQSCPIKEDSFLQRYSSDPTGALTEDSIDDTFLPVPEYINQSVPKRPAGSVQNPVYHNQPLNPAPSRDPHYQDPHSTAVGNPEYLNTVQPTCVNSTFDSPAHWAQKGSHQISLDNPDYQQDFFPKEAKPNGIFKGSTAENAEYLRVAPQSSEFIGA

AUC(0-t) at 24 h [1]: 29800 ng·h/mL
inhibition [2]: Dose-dependent effect
half-life [4]: 4.8 h
Compound: CN(C)[C@H](CS(C)(=O)=O)c1ccc(-c2ccc3ncnc(Nc4ccc(OCc5cccc(F)c5)c(Cl)c4)c3c2)o1
Activity (BT-474 [3]): 77%
Activity (BT-474 [5]): 5%
Activity (BT-474 [6]): 11%
Activity (BT-474 [7]): 12%
